Compound activity as filed in PubChem BioAssay.
This is a sample that favours compounds with a hit; in the whole collection about 2.2% have one here.
FGF22 binding = shifts melting point of recombinant human FGF22; hit rate 1.5% among 340,000; Q9HCT0; activity (Tm shift, normalised), % at 9.99 µM; recombinant FGF22 thermal shift, SYPRO orange fluorescence; percent of sucrose octasulfate shift, DMSO zero; AID 651658;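 active means mean Tm shift, scaled 0 neutral to 100 positive control, at about 1.3% or above, every replicate too, limit read from the data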
PGC1a acetyl inh = PGC1a acetylation modulation, inhibitor mode | U2OS PGC1a acetylation, AlphaScreen anti-acetyl-lysine; with virally co-expressed GCN5 acetyltransferase | inhibition, % at 15.6 µM | hit rate 0.17% among 350,000;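 active means every replicate shows inhibition of at least 40%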;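 further: 0% = neutral control wells and 100% = positive control wells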
FN deposit inh = fibronectin deposition inhibition; inhibition, % at 12.6 µM; AH1F fibroblasts, Alexa488-fibronectin deposition fluorescence, overnight; AID 743247; hit rate 0.086% among 350,000;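 active means mean inhibition across replicates of 30% or more, regardless of how many single replicates reach that level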;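 further: positive control wells lacked labelled fibronectin entirely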
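Assay system: AH1F fibroblast monolayer, labelled fibronectin deposition. Amount: 10000 cells per well. Also added: labelled fibronectin 24 nM. Compound: single-point pinned compound. Incubation: cell attachment 1 h, compound and FN exposure overnight. Detection: fluorescence after three HBSS washes, excitation 485 nm, emission 525 nm. Read-out: inhibition of fibronectin deposition signal.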
SIRT5 block = sirtuin-5 (human) deacylase inhibition; Q9NXA8; Purified SirT5, succinyl-peptide AMC, trypsin-coupled fluorescence; inhibition, % at 15 µM; hit rate 1.1% among 330,000; AID 652115; in the data active means inhibition above about 15%
ERAP1 HTS inh = ERAP1 (human) enzyme inhibition; Q9NZ08; recombinant ERAP1, Leu-AMC fluorescence, 60 min; inhibition, % at 10.7 µM; hit rate 0.15% among 340,000; AID 652197;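 active means mean replicate inhibition of at least 30%, or all replicates individually reaching that 30% level; inactive means mean below 30% and not every replicate reaching it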;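 further: 0% = neutral control wells and 100% = L-leucinethiol positive control wells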
* marks the source's active call; other numbers are inactive results; . = no result given.

SMILES	FGF22 binding	PGC1a acetyl inh	FN deposit inh	SIRT5 block	ERAP1 HTS inh
C[C@H]1CN([C@@H](C)CO)S(=O)(=O)c2ccc(C#Cc3ccc(F)cc3)cc2O[C@H]1CN(C)C(=O)NC1CCCCC1	0	12	15	20*	2
O=C(N[C@H]1CC[C@@H](CCNC(=O)C2CC2)O[C@@H]1CO)c1ccccn1	1	6	-9	-2	-1
CC(C)CC#Cc1ccc2c(c1)O[C@H](CN(C)C(=O)NC1CCCC1)[C@@H](C)CN([C@@H](C)CO)S2(=O)=O	0	-8	-4	19*	-2
O=C(OCc1cn([C@H]2CN(C(=O)c3cccs3)[C@@H](c3ccccc3)C[C@@H]2O)nn1)c1ccccc1	0	-9	3	2	-2
CCN(CC)C1CCN(C(=O)CCc2nnc(CCCCc3ccccc3)o2)C1 (stereo not given)	0	13	-7	-4	-5
C/C(=N\Nc1ccc(C(=O)O)cc1)c1ccc2c(c1)Nc1ccccc1S2	0	-10	1	24*	1
COc1ccc(/C=C/C2=NN(Cc3ccccc3)C(=O)CC2)cc1	43*	1	3	2	-3
O=C(CCc1nnc(CCCCc2ccccc2)o1)N(CCO)Cc1ccccc1	0	1	.	-1	14
Clc1ccsc1-c1ccc2ccccc2n1	.	6	-4	.	.
Cc1ccc(N(CC(=O)N/N=C/c2ccc(OC3CSC3)cc2)S(=O)(=O)c2ccccc2)cc1	.	-4	7	.	.
CCn1c(SCC(=O)Nc2ccc(C(C)=O)cc2)nnc1C1CC1	0	-2	19	16*	3
C[C@@H]1CN([C@H](C)CO)C(=O)Cc2cc(NS(C)(=O)=O)ccc2O[C@@H]1CN(C)CC1CC1	0	-6	.	17*	1
C[C@@H]1CN([C@H](C)CO)C(=O)Cc2cc(NS(=O)(=O)c3ccc(F)cc3)ccc2O[C@@H]1CN(C)Cc1ccc(C(F)(F)F)cc1	-1	13	-7	23*	-1
Oc1[nH]c2ccccc2c1N=Nc1ccc(C(F)(F)F)cn1	.	12	.	.	.
COCC(=O)NC[C@@H]1N[C@@H](CO)[C@H]1c1ccc(C2=CCCCC2)cc1	0	2	-11	-1	-3
COc1ccc(NC(=O)Nc2ccc3c(c2)C(=O)N([C@@H](C)CO)C[C@H](C)[C@H](CN(C)Cc2ccc(Cl)c(Cl)c2)O3)cc1	0	8	-5	19*	1
c1ccc(CSc2ccc(-c3cccs3)nn2)cc1	.	-3	.	.	.
COc1ccc(N2C(=O)c3ccc(C(=O)OC(C)C)cc3C2=O)cc1	.	8	5	.	.
O=C(OC1CCOC1=O)c1ccc(N2CCCC2)c([N+](=O)[O-])c1 (stereo not given)	0	-1	3	2	-1
Cc1ccc(NC(=O)N2CCCC2C(=O)NCC2CCCO2)cc1 (stereo not given)	43*	-1	1	-3	2
COCCNC(=S)N=Nc1c(O)[nH]c2c(C)cc(C)cc12	44*	-1	9	3	1
Cc1nnc(NC(=O)c2ccc(F)c(S(=O)(=O)N3CCOCC3)c2)s1	43*	-7	3	.	1
CCC(=O)N(C)C[C@@H]1Oc2cc(C#Cc3ccccn3)ccc2S(=O)(=O)N([C@@H](C)CO)C[C@@H]1C	0	0	-10	-2	1
O=C(NCc1ccc(F)cc1)OC1CC2CC1[C@H]1CCCCN1C2=O (stereo not given in full)	0	.	30*	7	0
Cc1ccccc1S(=O)(=O)N1CC(=O)N2[C@H](CO)[C@H](c3ccc(C#CCC4CCCC4)cc3)[C@@H]2C1	.	-6	.	4	-1
SMILES	FGF22 binding	PGC1a acetyl inh	FN deposit inh	SIRT5 block	ERAP1 HTS inh
C[C@H]1CN([C@@H](C)CO)C(=O)c2cc(C#Cc3ccc(F)cc3)cnc2O[C@@H]1CN(C)C	0	5	.	3	1
O=C(C1CCCCC1)N1[C@@H]2CN(S(=O)(=O)c3ccccc3)c3ccccc3[C@@H]2[C@@H]1CO	0	-12	-10	1	3
C[C@H](CO)N1C[C@H](C)[C@@H](CN(C)C(=O)CC2CC2)Oc2ncc(C#CC3CC3)cc2C1=O	0	-10	-9	-2	-2
O=[N+]([O-])c1cccc(-c2nc3ccc([N+](=O)[O-])cc3[nH]2)c1	1	-35	-6	2	2
COc1ccccc1CN1[C@H](CO)[C@H](c2ccccc2)C12CN(C(C)=O)C2	0	9	.	17*	0
COc1ccc2c3c(n(C)c2c1)[C@@H](CO)N(C(=O)C1CCC1)CC31CN(C(=O)CN(C)C)C1	0	.	.	15*	0
O=C1CCCN1CCc1cccc2ccccc12	43*	-9	-8	-5	-6
COCCn1c(SCC(=O)c2ccccc2)nc2c(c1=O)SCC2	43*	1	-12	-2	0
COc1cccc(-c2ccc3n(c2=O)C[C@@H]2[C@@H](CO)[C@H](C(=O)N(C)C)N(C(=O)C4CCCC4)[C@H]32)c1	0	.	-6	-23	-1
CCC(=O)N(C)C[C@H]1Oc2cc(-c3cccc(F)c3)ccc2S(=O)(=O)N([C@H](C)CO)C[C@H]1C	0	1	.	-3	0
COc1cccc(NC(=O)N[C@H]2C=C[C@@H](CC(=O)Nc3ccccc3)O[C@@H]2CO)c1	0	-1	-11	4	0
